Data as given in ChEMBL document CHEMBL3045677, “Sulfonamide-1,2,4-thiadiazole derivatives as antifungal and antibacterial agents: synthesis, biological evaluation, lipophilicity, and conformational studies” (2010).
In brackets after ≈: the same amount, converted by molar mass.

What was measured:
[1] = system: Aspergillus niger; experiment: Antifungal activity against Aspergillus niger ATCC 6275 at 28 degC measured after 72 hr by microdilution method; format: functional; settings: ATCC 6275, 72 h
Summary of the method: (§1)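 Fungi were kept on malt agar at 4 °C. Spores were washed off with sterile 0.85% saline containing 0.1% Tween 80 and adjusted to about 1.0×10⁵ per well. Compounds were dissolved in DMSO (1 mg/ml stock) and serially diluted in malt broth with inoculum in 96-well plates, 72 h at 28 °C, for MIC. MFC came from subculture into fresh broth for a further 72 h at 28 °C.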

[2] = system: Bacillus cereus; experiment: Antibacterial activity against clinical isolate Bacillus cereus at […] degC measured after 24 hr by microdilution method; format: functional
Summary of the method: (§2)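 Bacteria suspended in sterile saline at 1.0×10⁵ CFU/ml and added at 1.0×10⁴ CFU per well to LB broth with compound (1 mg/ml) in 96-well plates. Incubated 24 h at […] °C. MIC was the lowest concentration without visible growth under a binocular microscope. OD 655 nm was read against a blank and a positive control.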

[3] = system: Listeria monocytogenes; experiment: Antibacterial activity against Listeria monocytogenes NCTC 7973 at […] degC measured after 24 hr by microdilution method; format: functional; settings: NCTC 7973, 24 h; summary of the method: as §2
[4] = system: Escherichia coli; experiment: Antibacterial activity against Escherichia coli ATCC 35210 at […] degC measured after 72 hr by microdilution method; format: functional; settings: ATCC 35210, 72 h
Summary of the method: (§3)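 Bactericidal endpoint: after the 24 h broth microdilution (1.0×10⁴ CFU per well, LB broth, […] °C), wells were serially subcultured into plates of fresh broth and incubated a further 72 h. MBC was the lowest concentration with no visible growth, taken as 99.5% killing of the original inoculum.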

[5] = system: Pseudomonas aeruginosa; experiment: Antibacterial activity against Pseudomonas aeruginosa ATCC 27853 at […] degC measured after 72 hr by microdilution method; format: functional; settings: ATCC 27853, 72 h; summary of the method: as §3
[6] = system: Staphylococcus aureus; experiment: Antibacterial activity against Staphylococcus aureus ATCC 6538 at […] degC measured after 72 hr by microdilution method; format: functional; settings: ATCC 6538, 72 h; summary of the method: as §3
[7] = system: Micrococcus flavus; experiment: Antibacterial activity against Micrococcus flavus ATCC 10240 at […] degC measured after 72 hr by microdilution method; format: functional; settings: ATCC 10240, 72 h; summary of the method: as §3
[8] = system: Aspergillus fumigatus; experiment: Antifungal activity against plant isolate Aspergillus fumigatus at 28 degC measured after 72 hr by microdilution method; format: functional; summary of the method: as §1
[9] = system: Bacillus cereus; experiment: Antibacterial activity against clinical isolate Bacillus cereus at […] degC measured after 72 hr by microdilution method; format: functional; summary of the method: as §3
[10] = system: Pseudomonas aeruginosa; experiment: Antibacterial activity against Pseudomonas aeruginosa ATCC 27853 at […] degC measured after 24 hr by microdilution method; format: functional; settings: ATCC 27853, 24 h; summary of the method: as §2
[11] = system: Fulvia fulva; experiment: Antifungal activity against Passalora fulva TK5318 at 28 degC measured after 72 hr by microdilution method; format: functional; settings: TK5318, 72 h; summary of the method: as §1
[12] = system: Talaromyces funiculosus; experiment: Antifungal activity against Talaromyces funiculosus ATCC 36839 at 28 degC measured after 72 hr by microdilution method; format: functional; settings: ATCC 36839, 72 h; summary of the method: as §1
[13] = system: Proteus mirabilis; experiment: Antibacterial activity against Proteus mirabilis at […] degC measured after 24 hr by microdilution method; format: functional; summary of the method: as §2
[14] = system: Salmonella typhimurium; experiment: Antibacterial activity against Salmonella enterica subsp. enterica serovar TyphimuriumATCC 13311 at […] degC measured after 72 hr by microdilution method; format: functional, Salmonella enterica subsp. enterica serovar Typhimurium; settings: ATCC 13311, 72 h; summary of the method: as §3
[15] = system: Aspergillus versicolor; experiment: Antifungal activity against Aspergillus versicolor ATCC 11730 at 28 degC measured after 72 hr by microdilution method; format: functional; settings: ATCC 11730, 72 h; summary of the method: as §1
[16] = system: Salmonella typhimurium; experiment: Antibacterial activity against Salmonella enterica subsp. enterica serovar Typhimurium ATCC 13311 at […] degC measured after 24 hr by microdilution method; format: functional; settings: ATCC 13311, 24 h; summary of the method: as §2
[17] = system: Trichoderma viride; experiment: Antifungal activity against Hypocrea rufa IAM 5061 at 28 degC measured after 72 hr by microdilution method; format: functional; settings: IAM 5061, 72 h; summary of the method: as §1
[18] = system: Escherichia coli; experiment: Antibacterial activity against Escherichia coli ATCC 35210 at […] degC measured after 24 hr by microdilution method; format: functional; settings: ATCC 35210, 24 h; summary of the method: as §2
[19] = system: Listeria monocytogenes; experiment: Antibacterial activity against Listeria monocytogenes NCTC 7973 at […] degC measured after 72 hr by microdilution method; format: functional; settings: NCTC 7973, 72 h; summary of the method: as §3
[20] = system: Staphylococcus aureus; experiment: Antibacterial activity against Staphylococcus aureus ATCC 6538 at […] degC measured after 24 hr by microdilution method; format: functional; settings: ATCC 6538, 24 h; summary of the method: as §2
[21] = system: Proteus mirabilis; experiment: Antibacterial activity against Proteus mirabilis at […] degC measured after 72 hr by microdilution method; format: functional; summary of the method: as §3
[22] = system: Aspergillus flavus; experiment: Antifungal activity against Aspergillus flavus ATCC 9643 at 28 degC measured after 72 hr by microdilution method; format: functional; settings: ATCC 9643, 72 h; summary of the method: as §1
[23] = system: Penicillium ochrochloron; experiment: Antifungal activity against Penicillium ochrochloron ATCC 9112 at 28 degC measured after 72 hr by microdilution method; format: functional; settings: ATCC 9112, 72 h; summary of the method: as §1
[24] = system: Micrococcus flavus; experiment: Antibacterial activity against Micrococcus flavus ATCC 10240 at […] degC measured after 24 hr by microdilution method; format: functional; settings: ATCC 10240, 24 h; summary of the method: as §2

MIC [1]	MIC [2]	MIC [3]	MIC [10]	MIC [13]	MIC [16]	MIC [18]	MIC [20]	MIC [24]	SMILES	MFC [1]	MBC [4]	MBC [5]	MBC [6]	MBC [7]	MFC [8]	MIC [8]	MBC [9]	MBC [14]	MBC [19]	MBC [21]	other results
17.9 µM (≈ 9.98 µg/mL)	17.9 µM (≈ 9.98 µg/mL)	17.9 µM (≈ 9.98 µg/mL)	17.9 µM (≈ 9.98 µg/mL)	17.9 µM (≈ 9.98 µg/mL)	17.9 µM (≈ 9.98 µg/mL)	17.9 µM (≈ 9.98 µg/mL)	17.9 µM (≈ 9.98 µg/mL)	17.9 µM (≈ 9.98 µg/mL)	COc1cc(Cc2nnc(Nc3ccc(C(F)(F)F)cc3)s2)c(S(=O)(=O)N2CCN(C)CC2)cc1OC	35.8 µM (≈ 20 µg/mL)	17.9 µM (≈ 9.98 µg/mL)	35.8 µM (≈ 20 µg/mL)	35.8 µM (≈ 20 µg/mL)	35.8 µM (≈ 20 µg/mL)	17.9 µM (≈ 9.98 µg/mL)	8.9 µM (≈ 4.96 µg/mL)	17.9 µM (≈ 9.98 µg/mL)	35.8 µM (≈ 20 µg/mL)	35.8 µM (≈ 20 µg/mL)	35.8 µM (≈ 20 µg/mL)	MFC [11]: 17.9 µM (≈ 9.98 µg/mL); MIC [11]: 8.9 µM (≈ 4.96 µg/mL); MFC [12]: 17.9 µM (≈ 9.98 µg/mL); MIC [12]: 8.9 µM (≈ 4.96 µg/mL); MFC [15]: 35.8 µM (≈ 20 µg/mL); MIC [15]: 17.9 µM (≈ 9.98 µg/mL); MFC [17]: 17.9 µM (≈ 9.98 µg/mL); MIC [17]: 8.9 µM (≈ 4.96 µg/mL); MFC [22]: 35.8 µM (≈ 20 µg/mL); MIC [22]: 17.9 µM (≈ 9.98 µg/mL); MFC [23]: 35.8 µM (≈ 20 µg/mL); MIC [23]: 17.9 µM (≈ 9.98 µg/mL)
10.7 µM (≈ 5.02 µg/mL)	10.7 µM (≈ 5.02 µg/mL)	85.2 µM (≈ 40 µg/mL)	42.6 µM (≈ 20 µg/mL)	21.3 µM (≈ 9.99 µg/mL)	21.3 µM (≈ 9.99 µg/mL)	42.6 µM (≈ 20 µg/mL)	21.3 µM (≈ 9.99 µg/mL)	21.3 µM (≈ 9.99 µg/mL)	COc1cc(Cc2nnc(Nc3ccc(Cl)cc3)s2)c(S(=O)(=O)N(C)C)cc1OC	42.6 µM (≈ 20 µg/mL)	85.2 µM (≈ 40 µg/mL)	85.2 µM (≈ 40 µg/mL)	42.6 µM (≈ 20 µg/mL)	42.6 µM (≈ 20 µg/mL)	42.6 µM (≈ 20 µg/mL)	10.7 µM (≈ 5.02 µg/mL)	21.3 µM (≈ 9.99 µg/mL)	42.6 µM (≈ 20 µg/mL)	85.2 µM (≈ 40 µg/mL)	42.6 µM (≈ 20 µg/mL)	MFC [11]: 85.2 µM (≈ 40 µg/mL); MIC [11]: 21.3 µM (≈ 9.99 µg/mL); MFC [12]: 21.3 µM (≈ 9.99 µg/mL); MIC [12]: 10.7 µM (≈ 5.02 µg/mL); MFC [15]: 42.6 µM (≈ 20 µg/mL); MIC [15]: 10.7 µM (≈ 5.02 µg/mL); MFC [17]: 21.3 µM (≈ 9.99 µg/mL); MIC [17]: 10.7 µM (≈ 5.02 µg/mL); MFC [22]: 42.6 µM (≈ 20 µg/mL); MIC [22]: 10.7 µM (≈ 5.02 µg/mL); MFC [23]: 42.6 µM (≈ 20 µg/mL); MIC [23]: 21.3 µM (≈ 9.99 µg/mL)
	43 µM (≈ 25 µg/mL)	258 µM (≈ 150 µg/mL)	172 µM (≈ 100 µg/mL)	172 µM (≈ 100 µg/mL)	172 µM (≈ 100 µg/mL)	172 µM (≈ 100 µg/mL)	172 µM (≈ 100 µg/mL)	86 µM (≈ 50 µg/mL)	CN[C@@H]1[C@H](O[C@H]2[C@H](O[C@H]3[C@H](O)[C@@H](O)[C@H](N=C(N)N)[C@@H](O)[C@@H]3N=C(N)N)O[C@@H](C)[C@]2(O)C=O)O[C@@H](CO)[C@H](O)[C@H]1O [STREPTOMYCIN]		344 µM (≈ 200 µg/mL)	344 µM (≈ 200 µg/mL)	344 µM (≈ 200 µg/mL)	172 µM (≈ 100 µg/mL)			86 µM (≈ 50 µg/mL)	344 µM (≈ 200 µg/mL)	516 µM (≈ 300 µg/mL)	344 µM (≈ 200 µg/mL)	
	248 µM (≈ 86.7 µg/mL)	372 µM (≈ 130 µg/mL)	744 µM (≈ 260 µg/mL)	372 µM (≈ 130 µg/mL)	248 µM (≈ 86.7 µg/mL)	372 µM (≈ 130 µg/mL)	248 µM (≈ 86.7 µg/mL)	248 µM (≈ 86.7 µg/mL)	CC1(C)S[C@@H]2[C@H](NC(=O)[C@H](N)c3ccccc3)C(=O)N2[C@H]1C(=O)O [AMPICILLIN]		492 µM (≈ 172 µg/mL)	1240 µM (≈ 433 µg/mL)	372 µM (≈ 130 µg/mL)	372 µM (≈ 130 µg/mL)			372 µM (≈ 130 µg/mL)	492 µM (≈ 172 µg/mL)	744 µM (≈ 260 µg/mL)	492 µM (≈ 172 µg/mL)	

SMILES	MIC [1]	MIC [2]	MIC [3]	MIC [10]	MIC [13]	MIC [16]	MIC [18]	MIC [20]	MIC [24]	MFC [1]	MBC [4]	MBC [5]	MBC [6]	MBC [7]	MFC [8]	MIC [8]	MBC [9]	MBC [14]	MBC [19]	MBC [21]	other results
CC(=O)N1CCN(c2ccc(OCC3COC(Cn4ccnc4)(c4ccc(Cl)cc4Cl)O3)cc2)CC1 (configuration not stated) [KETOCONAZOLE]	380 µM (≈ 202 µg/mL)									950 µM (≈ 505 µg/mL)					950 µM (≈ 505 µg/mL)	380 µM (≈ 202 µg/mL)					MFC [11]: 950 µM (≈ 505 µg/mL); MIC [11]: 380 µM (≈ 202 µg/mL); MFC [12]: 950 µM (≈ 505 µg/mL); MIC [12]: 380 µM (≈ 202 µg/mL); MFC [15]: 950 µM (≈ 505 µg/mL); MIC [15]: 380 µM (≈ 202 µg/mL); MFC [17]: 5700 µM (≈ 3030 µg/mL); MIC [17]: 4750 µM (≈ 2520 µg/mL); MFC [22]: 3800 µM (≈ 2020 µg/mL); MIC [22]: 2850 µM (≈ 1510 µg/mL); MFC [23]: 3800 µM (≈ 2020 µg/mL); MIC [23]: 3800 µM (≈ 2020 µg/mL)
